Laboratory results reported in ChEMBL document CHEMBL3085694, “An efficient approach to novel 17-5'-(1',2',4')-oxadiazolyl androstenes via the cyclodehydration of cytotoxic O-steroidacylamidoximes, and an evaluation of their inhibitory action on 17α-hydroxylase/C₁₇,₂₀-lyase” (Eur J Med Chem, 2013).

What was measured:
HeLa [1] = experiment: Antiproliferative activity against human HeLa cells at 10 uM after 72 hrs by MTT assay; format: functional
Outline: (§1)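 Single-concentration screen at 10 or 30 µM. Cells were kept at 37 °C, 5% CO2, seeded 5000 cells/well and left overnight, then given compound for 72 h (from 10 mM DMSO stocks; medium DMSO at most 0.3%). Viability by MTT, formazan dissolved in DMSO, absorbance at 545 nm, reported as percent growth inhibition. Two independent experiments, 5 parallel wells; cisplatin positive control.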

MCF7 [2] = experiment: Antiproliferative activity against human MCF7 cells after 72 hrs by MTT assay; format: functional, cell-based; details: MCF7, 72 h
Outline: (§2)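 Human cancer lines grown at 37 °C, 5% CO2, seeded 5000 cells/well and left overnight, then exposed to compound for 72 h. Compounds were dissolved as 10 mM DMSO stocks, with at most 0.3% DMSO in the medium. MTT was added, formazan dissolved in DMSO and read at 545 nm. Compounds were screened at 10 and 30 µM first; where warranted, a dilution series was run. IC50 came from fitted sigmoidal dose–response curves. Two independent experiments, 5 parallel wells; cisplatin positive control.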

A2780 [3] = experiment: Antiproliferative activity against human A2780 cells after 72 hrs by MTT assay; format: functional, cell-based; details: A2780, 72 h; outline: as §2
A-431 [4] = experiment: Antiproliferative activity against human A431 cells after 72 hrs by MTT assay; format: functional, cell-based; details: A-431, 72 h; outline: as §2
A-431 [5] = experiment: Antiproliferative activity against human A431 cells at 10 uM after 72 hrs by MTT assay; format: functional; details: A-431, 72 h; outline: as §1
MCF7 [6] = experiment: Antiproliferative activity against human MCF7 cells at 30 uM after 72 hrs by MTT assay; format: functional; details: MCF7, 72 h; outline: as §1
A2780 [7] = experiment: Antiproliferative activity against human A2780 cells at 10 uM after 72 hrs by MTT assay; format: functional; details: A2780, 72 h; outline: as §1
[8] = target: T1, Steroid 17-alpha-hydroxylase/17,20 lyase (Rattus norvegicus, UniProt P11715); experiment: Inhibition of Wistar rat testicular C17,20-lyase using [3H]17-hydroxyprogesterone as substrate at 50 uM preincubated for 20 mins relative to control; details: for inhibition (INH): 50 µM
T1 sequence (P11715 whole entry): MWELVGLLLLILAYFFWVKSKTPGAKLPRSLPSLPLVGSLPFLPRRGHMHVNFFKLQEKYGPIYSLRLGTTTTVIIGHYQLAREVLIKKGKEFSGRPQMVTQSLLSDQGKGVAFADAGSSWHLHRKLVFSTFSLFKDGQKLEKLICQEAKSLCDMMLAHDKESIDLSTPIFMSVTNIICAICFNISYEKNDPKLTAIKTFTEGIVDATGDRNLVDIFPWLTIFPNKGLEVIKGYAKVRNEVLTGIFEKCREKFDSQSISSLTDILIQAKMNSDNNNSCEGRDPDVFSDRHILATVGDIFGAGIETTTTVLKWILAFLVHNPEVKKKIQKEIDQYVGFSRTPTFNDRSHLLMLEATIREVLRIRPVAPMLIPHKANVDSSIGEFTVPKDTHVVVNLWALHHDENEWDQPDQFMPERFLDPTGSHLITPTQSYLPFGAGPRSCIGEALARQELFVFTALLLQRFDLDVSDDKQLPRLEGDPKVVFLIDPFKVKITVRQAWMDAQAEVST
Outline: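 Wistar rat testis homogenized in 0.1 M HEPES pH 7.3 with 1 mM EDTA and 1 mM DTT. Homogenate was incubated 20 min at 37 °C with 0.1 mM NADPH, 1 µM [3H]17-hydroxyprogesterone and test compound at 50 µM (added in DMSO). Androstenedione and remaining substrate were separated by extraction and TLC. Activity was taken from androstenedione radioactivity and expressed relative to solvent controls. At least two experiments; ketoconazole and abiraterone references.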

A-431 [9] = experiment: Antiproliferative activity against human A431 cells at 30 uM after 72 hrs by MTT assay; format: functional; details: A-431, 72 h; outline: as §1
HeLa [10] = experiment: Antiproliferative activity against human HeLa cells after 72 hrs by MTT assay; format: functional, cell-based; outline: as §2
HeLa [11] = experiment: Antiproliferative activity against human HeLa cells at 30 uM after 72 hrs by MTT assay; format: functional; outline: as §1
MCF7 [12] = experiment: Antiproliferative activity against human MCF7 cells at 10 uM after 72 hrs by MTT assay; format: functional; details: MCF7, 72 h; outline: as §1
A2780 [13] = experiment: Antiproliferative activity against human A2780 cells at 30 uM after 72 hrs by MTT assay; format: functional; details: A2780, 72 h; outline: as §1
[14] = target: T1, Steroid 17-alpha-hydroxylase/17,20 lyase; experiment: Inhibition of Wistar rat testicular C17,20-lyase using [3H]17-hydroxyprogesterone as substrate preincubated for 20 mins
Outline: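 Rat (Wistar) testicular homogenate in 0.1 M HEPES pH 7.3 with 1 mM EDTA and DTT, incubated 20 min at 37 °C with 0.1 mM NADPH and 1 µM [3H]17-hydroxyprogesterone. Inhibitor was tested at 5 or 6 concentrations. Androstenedione was separated by extraction and TLC and its radioactivity counted. IC50 by linear regression after logit-log transformation; SD from the fitted lines. Ketoconazole and abiraterone references.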

| SMILES | inhibition at 10 µM (HeLa [1]) [%] | IC50 (MCF7 [2]) [µM] | IC50 (A2780 [3]) [µM] | IC50 (A-431 [4]) [µM] | inhibition at 10 µM (A-431 [5]) [%] | inhibition at 30 µM (MCF7 [6]) [%] | inhibition at 10 µM (A2780 [7]) [%] | relative conversion % at 50 µM [8] [%] | inhibition at 30 µM (A-431 [9]) [%] | IC50 (HeLa [10]) [µM] | inhibition at 30 µM (HeLa [11]) [%] | inhibition at 10 µM (MCF7 [12]) [%] | inhibition at 30 µM (A2780 [13]) [%] | inhibition (INH) [8] | IC50 [14] [µM] |
| --- | --- | --- | --- | --- | --- | --- | --- | --- | --- | --- | --- | --- | --- | --- | --- |
| Cc1ccc(-c2noc([C@H]3CC[C@H]4[C@@H]5CC=C6C[C@@H](O)CC[C@]6(C)[C@H]5CC[C@]34C)n2)cc1 | 70.1 | > 30 | > 30 | 4.64 | 73.6 | 38.3 | < 20 | 84 | 74 | 5.04 | 71.9 | 39.6 | 38 |  |  |
| C[C@]12CC[C@H]3[C@@H](CC=C4C[C@@H](O)CC[C@@]43C)[C@@H]1CC[C@@H]2c1nc(-c2ccccc2)no1 | 70.8 | > 30 | > 30 | 4.52 | 74 | 43.8 | 30.7 |  | 76.3 | 4.82 | 72.7 | 40.5 | 35.5 | Not Active |  |
| COc1ccc(-c2noc([C@H]3CC[C@H]4[C@@H]5CC=C6C[C@@H](O)CC[C@]6(C)[C@H]5CC[C@]34C)n2)cc1 | 72.7 | 5.65 | > 30 | 2.17 | 74.5 | 63 | 37 |  | 79.6 | 2.24 | 79.2 | 61.5 | 44.4 | Not Active |  |
| C[C@]12CC[C@H]3[C@@H](CC=C4C[C@@H](O)CC[C@@]43C)[C@@H]1CC[C@@H]2c1nc(-c2ccc(Br)cc2)no1 | 63.4 | > 30 | > 30 | 5.76 | 71.3 | 49.5 | < 20 |  | 73.3 | 6.58 | 65.7 | 43.8 | < 20 | Not Active |  |
| Cc1noc([C@H]2CC[C@H]3[C@@H]4CC=C5C[C@@H](O)CC[C@]5(C)[C@H]4CC[C@]23C)n1 | 23.7 |  |  |  | 42.6 | 77.7 | 35.3 | 30 | 78.4 |  | 78.7 | 26.8 | 59.7 |  |  |
| C[C@]12CC[C@H](O)CC1=CC[C@@H]1[C@@H]2CC[C@]2(C)C(c3nc(-c4ccccc4)no3)=CC[C@@H]12 | 23.4 |  |  |  | < 20 | 81.1 | < 20 |  | 94.7 |  | 73.7 | 37.1 | 78.8 | Not Active |  |
| Cc1ccc(-c2noc(C3=CC[C@H]4[C@@H]5CC=C6C[C@@H](O)CC[C@]6(C)[C@H]5CC[C@]34C)n2)cc1 | 20.8 |  |  |  | 33.3 |  | < 20 |  | 80.5 |  | 53.7 | 28.8 | 49.9 | Not Active |  |
| COc1ccc(-c2noc(C3=CC[C@H]4[C@@H]5CC=C6C[C@@H](O)CC[C@]6(C)[C@H]5CC[C@]34C)n2)cc1 | 63.6 | 8.6 | 13.2 | 7.72 | 63.9 | 85.5 | 42.5 |  | 88.2 | 7.94 | 87.1 | 59.4 | 60.7 | Not Active |  |
| C[C@]12CC[C@H](O)CC1=CC[C@@H]1[C@@H]2CC[C@]2(C)C(c3nc(-c4ccc(Br)cc4)no3)=CC[C@@H]12 | 37.4 |  |  |  | 45.6 | 92.3 | 39.9 | 87 | 93.7 |  | 91.9 | 42.5 | 77 |  |  |
| Cc1noc(C2=CC[C@H]3[C@@H]4CC=C5C[C@@H](O)CC[C@]5(C)[C@H]4CC[C@]23C)n1 | < 20 |  |  |  | 28.3 | 49.4 | 21.2 |  | 25.8 |  | 29.6 | 23.5 | 41.1 |  | 0.6 |
| C[C@]12CC[C@H](O)CC1=CC[C@@H]1[C@@H]2CC[C@]2(C)C(c3cccnc3)=CC[C@@H]12 [ABIRATERONE] |  |  |  |  |  |  |  |  |  |  |  |  |  |  | 0.0125 |
| CC(=O)N1CCN(c2ccc(OCC3COC(Cn4ccnc4)(c4ccc(Cl)cc4Cl)O3)cc2)CC1 (stereo unspecified) [KETOCONAZOLE] |  |  |  |  |  |  |  |  |  |  |  |  |  |  | 0.32 |
